Data set [1] can be described thus: Inhibition of H+/K+ ATPase in hog gastric mucosa by malachite green based competitive binding assay. Format: tissue-based, Sus scrofa. An outline of the steps:
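Hog gastric mucosa H+/K+-ATPase, isolated enzyme; competitive binding assay run at pH 7.4; pIC50 reported as geometric mean of 4-5 measurements.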

The subject of another data set is Gastric gland. Nature of the data set: Inhibition of acid secretion in New Zealand White rabbit intact gastric glands assessed as [14C]dimethylaminopyridine accumulation by radioactivity. Format: functional, tissue-based. The note with it: Oryctolagus cuniculus. An outline of the steps:
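Gastric glands isolated intact from New Zealand rabbits; cellular activity read as reduced accumulation of the weak base 14C-dimethylaminopyridine; pIC50 given as geometric mean of 4-5 determinations.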

For a further data set, the system named is Rattus norvegicus. The data set is described as follows: Inhibition of pentagastrin-stimulated acid secretion in intraduodenally dosed perfused Sprague-Dawley rat Ghosh Schild model. It counts as functional. The note with it: intraduodenal.
Data set [2] can be described thus: Octanol/aqueous KCl distribution coefficient, log D at pH 7.4 by potentiometric titration. It counts as physicochemical. An outline of the steps:
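Octanol/aqueous KCl distribution coefficient from potentiometric titrations across pH 2.0-11.0 at 25 °C.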

The nature of data set [3]: Partition coefficient, log D by HPLC. The note with it: octanol/water. Format: physicochemical. An outline of the steps:
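logD by reversed-phase HPLC at 37 °C, calibrated with seven reference substances of known logD.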

Data set [4] in a line: Dissociation constant, pKa at pH 2.0 to 11.0 by potentiometric cosolvent titration. Format: physicochemical.
The next data set concerns the target hERG (KCNH2) (Homo sapiens, UniProt Q12809). Nature of the data set: Inhibition of human ERG expressed in CHO-K1 cells at 10 uM by whole-cell patch clamp technique. Format: cell-based. The note with it: CHO-K1 cells that express human ERG. An outline of the steps: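 CHO-K1 cells stably transfected with hERG; whole-cell patch clamp recording of tail currents with test compound at 10 μM, three cells per compound; relative block of tail current amplitude given as arithmetic mean.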
Background: The patch-clamp technique gives a direct electrical read-out from membranes.

Data set [5] concerns Canis familiaris. Nature of the data set: Inhibition of pentagastrin-stimulated acid secretion in po dosed Beagle dog fistula model assessed as elevation of intragastric pH after 8 hrs. It counts as functional, organism-based. The note with it: Canis lupus familiaris. An outline of the steps:
(§1)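 Surgically prepared fistula dogs; pentagastrin infused subcutaneously from 1 h after start of pH-metry over 22.5 h; drug or vehicle given orally in capsules 2.5 h after start; intragastric pH recorded continuously for 24 h with combined glass electrode and ambulatory pH meter; duration of pH >5 read from curves.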

The subject of data set [6] is Canis familiaris. The data set is described as follows: Inhibition of pentagastrin-stimulated acid secretion in po dosed Beagle dog fistula model assessed as elevation of intragastric pH after 2 hrs. It counts as functional, organism-based. The note with it: Canis lupus familiaris. An outline of the steps: as §1
The test system of data set [7] is Canis familiaris. Nature of the data set: Inhibition of pentagastrin-stimulated acid secretion in po dosed Beagle dog fistula model assessed as elevation of intragastric pH. The note with it: Canis lupus familiaris. It counts as functional, organism-based. An outline of the steps:
as §1

A short description of data set [8]: Clearance in Beagle dog fistula model. The note with it: in vivo. Format: ADME, organism-based, Canis lupus familiaris.
The nature of data set [9]: Clearance in Sprague-Dawley rat Ghosh Schild model. Format: ADME, organism-based. The note with it: in vivo.
The subject of data set [10] is Canis familiaris. The data set is described as follows: Inhibition of pentagastrin-stimulated acid secretion in Beagle dog fistula model assessed as elevation of intragastric pH at 9 umol/kg, po after 8 hrs. It counts as functional, organism-based. The note with it: Canis lupus familiaris. An outline of the steps:
as §1

Data set [11] in a line: Oral bioavailability in Beagle dog fistula model. Format: ADME, organism-based, Canis lupus familiaris. The note with it: in vivo.
Data set [12] is described as follows: Oral bioavailability in Sprague-Dawley rat Ghosh Schild model. It counts as ADME, organism-based. The note with it: in vivo.
The test system of data set [13] is Canis familiaris. Nature of the data set: Inhibition of pentagastrin-stimulated acid secretion in po dosed Beagle dog fistula model assessed as elevation of intragastric pH after 2.5 hrs. The note with it: Canis lupus familiaris. It counts as functional, organism-based. An outline of the steps:
as §1

The record followed here is ChEMBL document CHEMBL1158548, “Tetrahydrochromenoimidazoles as potassium-competitive acid blockers (P-CABs): structure-activity relationship of their antisecretory properties and their affinity toward the hERG channel” (J Med Chem, 2010).

Each structure is given as a SMILES string. Active and inactive are the calls of the source. No cut-off for these calls is given here.

Chain of hERG (KCNH2) (Q12809 whole entry): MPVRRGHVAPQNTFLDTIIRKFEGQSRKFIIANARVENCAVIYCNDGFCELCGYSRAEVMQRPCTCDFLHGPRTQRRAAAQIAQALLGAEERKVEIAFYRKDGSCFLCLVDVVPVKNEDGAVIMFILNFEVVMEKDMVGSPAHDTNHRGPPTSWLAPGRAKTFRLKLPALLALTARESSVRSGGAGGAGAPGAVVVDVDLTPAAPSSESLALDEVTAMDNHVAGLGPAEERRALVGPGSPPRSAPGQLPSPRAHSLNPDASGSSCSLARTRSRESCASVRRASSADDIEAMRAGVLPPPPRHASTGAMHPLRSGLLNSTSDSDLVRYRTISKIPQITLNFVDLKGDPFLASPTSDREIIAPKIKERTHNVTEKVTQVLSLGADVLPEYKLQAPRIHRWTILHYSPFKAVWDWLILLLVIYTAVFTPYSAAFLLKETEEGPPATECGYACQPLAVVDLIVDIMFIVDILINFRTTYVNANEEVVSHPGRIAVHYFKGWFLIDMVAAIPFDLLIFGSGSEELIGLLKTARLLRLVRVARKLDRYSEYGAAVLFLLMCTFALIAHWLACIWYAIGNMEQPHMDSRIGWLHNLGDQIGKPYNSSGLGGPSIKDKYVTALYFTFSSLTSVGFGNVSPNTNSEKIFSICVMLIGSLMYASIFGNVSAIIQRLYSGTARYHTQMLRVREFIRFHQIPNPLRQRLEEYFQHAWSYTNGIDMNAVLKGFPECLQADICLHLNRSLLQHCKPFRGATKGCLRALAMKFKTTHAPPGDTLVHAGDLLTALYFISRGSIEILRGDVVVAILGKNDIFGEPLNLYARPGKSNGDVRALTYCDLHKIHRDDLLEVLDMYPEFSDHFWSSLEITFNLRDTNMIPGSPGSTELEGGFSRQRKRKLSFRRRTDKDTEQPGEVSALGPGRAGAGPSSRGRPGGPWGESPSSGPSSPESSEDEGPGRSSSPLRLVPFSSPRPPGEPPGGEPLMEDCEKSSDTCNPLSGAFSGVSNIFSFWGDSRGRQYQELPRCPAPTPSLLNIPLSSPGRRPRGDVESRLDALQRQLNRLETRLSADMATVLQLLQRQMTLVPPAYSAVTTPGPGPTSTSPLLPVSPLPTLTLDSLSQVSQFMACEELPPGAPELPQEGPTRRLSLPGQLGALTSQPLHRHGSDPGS

Turning to `CNC(=O)c1cc2c(nc(C)n2C)c2c1CC[C@@H](c1ccc(Cl)cc1C)O2`, in data set [1], the pIC50 (usually the IC50 on a negative log10 scale, so that one unit is a factor of ten) was 4.9. Also, the half-inhibitory concentration (IC50) (usually the midpoint of a concentration-inhibition curve) with Gastric gland was 794 nM. Further, it took a dose of 0.15 µmol/kg to reach the 50% effect level in the data set with Rattus norvegicus (ED50). The logD (usually the decadic logarithm of the distribution of all forms, ionised or not, between an organic phase and buffer at a given pH) in [2] turned out to be 3.46; in data set [3], 3.1. The pKa (usually the pH at which an ionisable group is half protonated) in data set [4] (read-out: pKa) was found to be 5.6. For the same compound, on hERG (KCNH2), the inhibition (as a rule, the drop in the measured response relative to a control, in per cent) at 10 µM came to 45%. For the same compound, in the data set on Canis familiaris [5], the result was Active.

On to `Cc1nc2c3c(c(C(=O)N(C)C)cc2n1C)CC[C@@H](c1ccc(Cl)cc1)O3`, for which the pIC50 in data set [1] was 5.1. Besides, in the data set on Gastric gland, the half-inhibitory concentration (IC50) was 398 nM. Moreover, the 50% effect level in the data set on Rattus norvegicus (ED50) was put at a dose of 0.15 µmol/kg. The logD in [2] amounted to 2.92; in data set [3] it was 2.9. In addition, in data set [4] (read-out: pKa), the pKa amounted to 5.59. The inhibition at 10 µM against hERG (KCNH2) is 84%. Moreover, the outcome in the data set on Canis familiaris [6] and in the data set with Canis familiaris [7] was Active.

In the case of `Cc1ccccc1[C@@H]1CCc2c(C(=O)N(C)C)cc3c(nc(C)n3C)c2O1`, the values for the clearance in data set [8] and in data set [9] were 4.67 mL/min/kg and 21 mL/min/kg, respectively. Further, the pIC50 in data set [1] stood at 5.3. In addition, the IC50 with Gastric gland was 794 nM. The ED50 (commonly the dose at which the effect has come halfway, by size or by number of responders) with Rattus norvegicus turned out to be 0.23 µmol/kg. The log distribution coefficient (logD) in data set [3] amounted to 2.8. This compound also showed a pKa in data set [4] of 5.68. On hERG (KCNH2), this compound had an inhibition at 10 µM of 33%. The outcome with Canis familiaris [10] was Active. Also, the bioavailability (usually dose-corrected exposure relative to a reference, in per cent) in data set [11] amounted to 72%; in data set [12], 64%.

Take `CNC(=O)c1cc2c(nc(C)n2C)c2c1CC[C@@H](c1ccccc1C)O2`: the pIC50 in data set [1] is given as 5.1. The IC50 with Gastric gland was 2510 nM. Moreover, in the data set with Rattus norvegicus, the 50% effect level (ED50) was put at a dose of 0.25 µmol/kg. For the same compound, in data set [3], the logD came out at 2.7. This compound also returned a pKa in [4] of 5.7. Further, the inhibition at 10 µM against hERG (KCNH2) came out at 3%. The result with Canis familiaris [13] was Active.
